Paper PMC11645202 (Bioorganic & medicinal chemistry, 2024)
Read-outs that look alike come from different tables or passages of the source. Marks after values point to notes of the source that are not given here. Each block holds one compound with its values, some of them ahead of it.

Assays:
A-10 cells [1] = settings: read-out: A-10 EC50 (cellular microtubule loss); cited from earlier work
[2] = system: MCF-7 human breast carcinoma cells; settings: read-out: MCF-7 IC50; inhibition of growth; cited from earlier work
tubulin [3] = settings: compound 5 μM, cited from earlier work
tubulin [4] = assay: Inhibition of tubulin polymerization; type: biochemical; settings: for IC50: read-out: Tubulin Assembly IC50, tubulin at 10 μM
[5] = system: pancreatic cancer cells (MiaPaca-2); assay: Cytotoxicity in pancreatic cancer cells, Promega CellTiter assay kit; type: cell-based
A-10 cells [6] = assay: Cellular microtubule loss by indirect immunofluorescence; type: cell-based; settings: 20 μM compound 8c; 15 μM compound 13; 2.5 μM compound 18 (Figure 5)
[7] = system: colon cancer cell line HCT-16; assay: Cytotoxicity in colon cancer cells, Promega CellTiter assay kit; type: cell-based
[8] = system: MCF-7 human breast carcinoma cells; assay: MCF-7 cell proliferation assay; type: cell-based
How it was run: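 MCF-7 human breast carcinoma cells grown 24 h without drug, then 48 h with varying concentrations of test compound. Growth read as total cell protein by sulforhodamine B staining; IC50 taken as concentration inhibiting cell growth.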

SMILES: COc1ccc(/C=C\c2cc(OC)c(OC)c(OC)c2)cc1O [CA-4, Combretastatin A-4]
EC50 (A-10 cells [1]): < 25 nM
IC50 [2]: 32 ± 20 nM

SMILES: COc1ccc(/C=C\c2cc(OC)c(OC)c(OC)c2)cc1B(O)O [Compound 1]
IC50 [2]: 17 ± 5 nM
[3H]Colchicine Binding inhibition (tubulin [3]; tubulin 1 μM, [3H]colchicine 5 μM): 79 ± 2^e %

SMILES: COc1cc(/C=C\c2ccccc2B(O)O)cc(OC)c1OC [Compound 8a, {2-[(Z)-2-(3,4,5-trimethoxyphenyl)vinyl]phenyl}boronic acid]
IC50 (tubulin [4]): > 40 µM
activity in MiaPaca-2 (in words) [5]: potency comparable to that of CA-4 and phenstatin

SMILES: COc1cc(/C=C\c2ccc(B(O)O)cc2)cc(OC)c1OC [Compound 8c, {4-[(Z)-2-(3,4,5-trimethoxyphenyl)vinyl]phenyl}boronic acid]
effects on interphase microtubules in A-10 cells (A-10 cells [6]): disrupted microtubules and loss of the microtubule network

SMILES: COc1cc(/C=C\c2cnc(OC)c(B(O)O)c2)cc(OC)c1OC [Compound 13, {2-Methoxy-5-[(Z)-2-(3,4,5-trimethoxyphenyl)vinyl]pyridin-3-yl}boronic acid]
effects on interphase microtubules in A-10 cells (A-10 cells [6]): disrupted microtubules and loss of the microtubule network
IC50 ([7]; HCT16, read-out: IC50 in HCT-16): < 5 µM
lower potency compared to 1 in inhibiting tubulin polymerization (tubulin [4]; relative to compound 1): 20 fold
cytotoxicity in MCF-7 cells (in words) [8]: mid-nanomolar cytotoxicity
lower activity compared to 1 in inhibition of MCF-7 cell proliferation ([8]; relative to compound 1): 23 fold

SMILES: COc1ccc(C(=O)c2cc(OC)c(OC)c(OC)c2)cc1B(O)O [Compound 18, [2-Methoxy-5-(3,4,5-trimethoxybenzoyl)phenyl]boronic acid]
effects on interphase microtubules in A-10 cells (A-10 cells [6]): disrupted microtubules and loss of the microtubule network
activity in MiaPaca-2 (in words) [5]: potency comparable to that of CA-4 and phenstatin
cytotoxicity in MCF-7 cells (in words) [8]: mid-nanomolar cytotoxicity

IC50 (tubulin [4]): > 40 µM
SMILES: COc1cc(C(=O)c2cnc(OC)c(B(O)O)c2)cc(OC)c1OC [Compound 22, [2-Methoxy-5-(3,4,5-trimethoxybenzoyl)pyridin-3-yl]boronic acid]
activity in HCT-16 (in words) [7]: dramatically reduced activity
activity (in words) (tubulin [4]; tubulin-based assays): no activity
activity in MiaPaca-2 (in words) [5]: dramatically reduced activity

SMILES: COc1ccc(C(=O)c2cc(OC)c(OC)c(OC)c2)cc1O [Phenstatin, reference compound]
IC50 [2]: 440 ± 70 nM
[3H]Colchicine Binding inhibition (tubulin [3]): 86^f %
